# Screening data as filed in PubChem.
# Rpn11 inh: inhibitors of human proteasome Rpn11 | human 26S proteasome, Ub4-pepOG fluorescence polarization; 20S core pre-blocked with epoxomicin | O00487 | AID 588493 | 360,000 tested, 0.59% active | inhibition, % at 20 µM;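 active = inhibition at 20 µM, scaled to each plate's controls, above about 33%, limit read from the data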
# TPT1 inhibitor: blocks Candida albicans tRNA 2'-phosphotransferase; recombinant caTPT1, FP RNA substrate dephosphorylation; 300,000 tested, 0.81% active; inhibition, % at 5 µM;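 active = inhibition above the mean of all tested compounds plus 3 SD, set per screening campaign, cut at about 24% in these data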;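 also: plate controls were DMSO alone for no effect and ferristatin control at 100 nM for full effect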
# XiGFP reactiv: activators of X-chromosome reactivation in mouse fibroblasts; XiGFP mouse fibroblasts, % GFP-positive cells imaging, 3 d; cells co-treated with 5-aza-dC sensitizer; scaled so ellipticine positive control = 100%; activation, % at 7.58 µM; 360,000 tested, 0.055% active; AID 743238;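 active = mean normalized replicate activation at least 10% and every replicate at or above 10%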;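 also: 0% = median of on-plate neutral control wells and 100% = ellipticine 6 µM median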
#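 Assay system: SV40-immortalized XiGFP fibroblast cells, line 68-5-11; buffer or medium: DMEM plus 5-aza-dC sensitizer; compound: one concentration, pinned; timing: compounds 3 days, fix/stain 15 min at room temperature; benchmarks: positive control ellipticine, 6 µM final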
# HNF4A DNA FP: change in binding of human HNF4 alpha to DNA; 360,000 tested, 0.3% active; activity change, % at 10 µM; AID 1224865; P41235; HNF4a-FITC DNA binding, fluorescence polarization, 1 h; in the data active = activity change above about 30%, passing the limit was not always enough
# Target sequence (P41235 whole entry, looked up): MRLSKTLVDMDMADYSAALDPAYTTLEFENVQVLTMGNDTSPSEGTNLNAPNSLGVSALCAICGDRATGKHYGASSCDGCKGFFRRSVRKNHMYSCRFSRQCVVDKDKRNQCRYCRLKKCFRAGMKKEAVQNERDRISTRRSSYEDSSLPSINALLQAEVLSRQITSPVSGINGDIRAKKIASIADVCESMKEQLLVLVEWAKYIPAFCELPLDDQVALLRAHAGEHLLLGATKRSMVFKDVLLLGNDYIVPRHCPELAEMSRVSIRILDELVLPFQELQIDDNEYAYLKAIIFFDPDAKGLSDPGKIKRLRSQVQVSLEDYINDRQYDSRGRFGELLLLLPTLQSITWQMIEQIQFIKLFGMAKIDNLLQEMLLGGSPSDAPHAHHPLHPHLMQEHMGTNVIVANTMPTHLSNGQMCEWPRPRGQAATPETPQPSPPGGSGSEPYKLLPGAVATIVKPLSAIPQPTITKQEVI
# aDG glyco up: alpha-DG glycosylation activation | Pro5-aDG cells, alpha-DG glycosylation AlphaScreen (IIH6); 0% Pro5, 100% B10-LARGE cell signal | activation, % at 10 µM | 360,000 tested, 0.22% active | AID 624168;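 active = activation of at least 8% versus controls, or a plate z-score of at least 8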;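 also: Pro5 are CHO cells carrying HIG-tagged alpha-DG that lacks glycosylation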
# CSN deneddyl inh: CSN deneddylation inhibition; Q92905; Purified CSN, SCF-Nedd8-OG deneddylation, fluorescence polarization; inhibition, % at 12.5 µM; 360,000 tested, 0.38% active; AID 651999;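 active = pattern-corrected inhibition above about 35%, with an unprinted fluorescence ratio check between 0.5 and 1.5, limit read from the data, passing the limit was not always enough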;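 also: 0% = enzyme with substrate and 100% = substrate without enzyme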
#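 assay system = purified human Csn5 enzyme expressed in HEK293T cells | amount = 0.24 nM enzyme | buffer or medium = Tris/NaCl/DTT buffer, pH 7.5 | reagent = 10 nM SCFSkp2-Nedd8OG | compound = one concentration, 12.5 µM, 0.25% DMSO | times = 90 min reaction at room temperature | signal = FP | read-out basis = % inhibition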
# Rpn11 confirm: confirmation of human proteasome Rpn11 inhibitors; shares compounds with Rpn11 inh; purified human 26S proteasome, Ub4-pepOG fluorescence polarization; proteasome pretreated with epoxomicin; inhibition, % at 20 µM; 1,900 tested, 29% active; AID 602318
# MMP-2 inh: blocks human MMP-2, flagging nonselective RPN11 hits; inhibition, % at 20 µM; 1,900 tested, 4% active; AID 602330; shares compounds with Rpn11 inh; recombinant MMP-2, FRET peptide cleavage fluorescence;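 also: human MMP-2 activated beforehand with APMA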
# Thrombin inh: thrombin (bovine) inhibition counter-screen. shares compounds with Rpn11 inh. bovine thrombin cleavage of Ub4-pepOG, fluorescence polarization. inhibition, % at 20 µM. 1,900 tested, 13% active;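 active = mean inhibition at least 40% at 20 µM, or signal 3 deviations below plate average, so some actives read negative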;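 also: plate controls were thrombin with DMSO for no effect and buffer wells lacking thrombin for full effect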
# The depositor's hits bear a star; x = no result shown; + = active, no number. Shown are actives, neighbours in structure and some others; about 1.3% of the full set was active somewhere. Rule as the data show it, unless noted: active = inhibition above about 40%; inactive = the rest.
SMILES,Rpn11 inh,TPT1 inhibitor,XiGFP reactiv,HNF4A DNA FP,aDG glyco up,CSN deneddyl inh,Rpn11 confirm,MMP-2 inh,Thrombin inh
O=C(N/N=C/c1ccc2c(c1)OCO2)c1sc2cc(Cl)ccc2c1Cl,105*,1,0,4,0,0,3,-31,-1
C[C@H]1CN([C@@H](C)CO)S(=O)(=O)c2ccc(-c3cccnc3)cc2O[C@@H]1CN(C)Cc1ccncc1,x,x,0,x,x,x,x,x,x
O=C(COC(=O)Cc1ccsc1)NCc1ccccc1,39*,1,0,0,0,-1,-3,-15,-18
Cc1ccc2c(CN3CCN(c4ccccc4F)CC3)cc(=O)oc2c1,6,x,0,1,0,-3,x,x,x
COc1ccc(O)c(/C=N/NC(=O)c2ccc(OCc3cccc(Br)c3)cc2)c1,54*,0,x,44*,0,12,56*,4,-11
Cn1c(=O)oc2cc(S(=O)(=O)N3CCN(c4ccccc4F)CC3)ccc21,48*,7,0,8,1,18,71*,-35,16
CC(C)CC#Cc1cnc2c(c1)C(=O)N([C@@H](C)CO)C[C@H](C)[C@H](CN(C)Cc1ccc(C(=O)O)cc1)O2,x,x,0,x,x,x,x,x,x
COc1ccc(C#Cc2cnc3c(c2)C(=O)N([C@H](C)CO)C[C@H](C)[C@H](CN(C)C(=O)Nc2cccc4ccccc24)O3)cc1OC,x,x,0,x,x,x,x,x,x
COc1ccc(S(=O)(=O)Nc2cccc3c2O[C@@H](CN(C)C(=O)Nc2cccc4ccccc24)[C@@H](C)CN([C@@H](C)CO)C3=O)cc1,x,x,0,x,x,x,x,x,x
CC(C)NC(=O)N1C[C@@H]2C(c3ccccc3)[C@H](C1)N2Cc1ccc(F)cc1 (stereo partly specified),x,x,0,x,x,x,x,x,x
O=C(Nc1ccc(-c2nnc(-c3ccccc3)o2)cc1)C(F)(F)F,43*,-5,x,4,0,-1,-24,-14,-20
COc1ccc(CN(C)C[C@@H]2OCCCC[C@@H](C)Oc3ccc(NC(=O)Cc4ccccc4)cc3C(=O)N([C@@H](C)CO)C[C@H]2C)cc1,x,x,0,x,x,x,x,x,x
COc1ccccc1NC(=O)Nc1nc(CC(=O)Nc2cc(F)ccc2F)cs1,46*,11,0,15,0,7,11,-10,-14
C[C@@H]1CN([C@@H](C)CO)C(=O)c2cc(NC(=O)CCCN(C)C)ccc2O[C@@H](C)CCCCO[C@@H]1CN(C)Cc1ccncc1,x,x,0,x,x,x,x,x,x
O=C(Nc1ccc(Cl)c(Cl)c1)Nc1nnc(-c2ccncc2)s1,161*,2,0,-66,0,22,21,-45,12
COc1ccc(C2C(C#N)=C(N)N(c3ccccc3)C3=C2C(=O)CCC3)cc1Cn1cc([N+](=O)[O-])cn1 (stereo unspecified),5,9,x,10,0,4,x,x,x
COc1ccc(NC(=O)Nc2nnc(Cc3ccc(F)cc3)s2)cc1,59*,x,0,16,0,15,27,2,27
C[C@H](CO)N1C[C@H](C)[C@H](CN(C)Cc2ccc(C(=O)Nc3ccccc3N)cc2)Oc2ccc(NC(=O)Cc3ccccc3)cc2C1=O,x,x,0,x,x,x,x,x,x
O=C(CCNS(=O)(=O)c1cccs1)NCc1cccs1,110*,-1,x,-2,0,-6,1,-8,-5
O=C(N/N=C/c1ccc(OC(=O)c2ccc3c(c2)OCO3)cc1)c1cncc(Br)c1,+,0,0,9,0,5,5,8,-1
CNS(=O)(=O)c1ccc2nc(NC(=O)/C=C/c3ccco3)sc2c1,57*,8,0,16,0,56*,4,-25,2
COc1ccc(C2CC(c3cccc([N+](=O)[O-])c3)=NN2/C(C)=C/C(C)=O)cc1 (stereo unspecified),90*,x,1,87*,0,57*,142*,-4,151*
